These results are taken from publication PMC3258117 (Journal of Medicinal Chemistry, 2011).

Where two headings read alike, the source gives them in different places. A value given as a limit tells only on which side of the number the result lay.

Data set [1] deals with T. cruzi Tulahuen C4 amastigotes. Briefly: In vitro growth inhibition of T. cruzi amastigotes in infected L6 myoblasts. It is filed as cell-based, Trypanosoma cruzi. The note with it: for activity designation against T. cruzi: classes by IC50 criteria of b15; for fold increase of T. cruzi IC50 compared to the nitro-containing analog: non-nitro triazoles 19 and 31 versus 17 and 29.

A short description of data set [2]: Reduction potential by cyclic voltammetry. It is filed as physicochemical. The note with it: cyclic voltammetry relative to Ag/AgCl. The procedure, abridged: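 Half-wave reduction potentials (E1/2) measured by cyclic voltammetry against an Ag/AgCl reference electrode, using a carbon mesh working electrode and a Pt wire counter electrode. The supporting electrolyte was 0.1M tetrabutylammonium hexafluorophosphate (TBAPF6).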

Data set [3] relates to L. donovani MHOM-ET-67/L82 axenic amastigotes. Nature of the data set: In vitro growth inhibition of axenically cultured L. donovani amastigotes. Format: cell-based, Leishmania donovani. As to conditions: SI = IC50 in L6 cells / IC50 in parasites.
For data set [4] the following is noted: cited from earlier work.
The subject of data set [5] is L6 cells (rat skeletal myoblasts). Briefly: Cytotoxicity assessment using L6 cells. Format: cell-based. The note with it: read-out: Cytotox. L6 IC-50.
Data set [6] deals with T.b. rhodesiense STIB 900 trypomastigotes. Briefly: In vitro growth inhibition of T. b. rhodesiense bloodstream form trypomastigotes. The note with it: for activity designation against T.b. rhodesiense: classes by IC50 criteria of b15. It is filed as cell-based, Trypanosoma brucei rhodesiense.
For data set [7] the following is noted: 15 mg/kg given i.p. for 30 days; cited from earlier work.
In the next data set the test system is T. cruzi. As to conditions: 2 mg/kg/day for 50 days, mice, acute phase of infection; cited from earlier work.
[8] abbreviates: SI = IC50 in L6 cells / IC50 in parasites.

Turning to `Cl.Cl.O=[N+]([O-])c1ncn(CCCN2CCN(c3ccc(C(F)(F)F)cc3)CC2)n1` [Compound 42, 1-[3-(3-Nitro-1H-1,2,4-triazol-1-yl)propyl]-4-[4-(trifluoromethyl)phenyl]piperazine dihydrochloride], the “fold increased antichagasic activity compared to 40 and 41” value in data set [1] (T. cruzi in vitro) was “about 10 fold”. In the case of `Cl.O=[N+]([O-])c1ncn(CCCNCc2cc(C(F)(F)F)cc(C(F)(F)F)c2)n1` [Compound 29, {[3,5-bis(Trifluoromethyl)phenyl]methyl}[3-(3-nitro-1H-1,2,4-triazol-1-yl)propyl]amine hydrochloride], the “activity designation against T. cruzi” value in data set [1] is “active”. For the same compound, the E1/2 reduction potential in data set [2] (in DMSO) is given as -1.07 V.

For `Cl.O=[N+]([O-])c1ncn(CCCNc2nc(-c3ccccc3)nc3ccccc23)n1` [Compound 20, N-[3-(3-Nitro-1H-1,2,4-triazol-1-yl)propyl]-2-phenyl-quinazolin-4-amine hydrochloride], the E1/2 reduction potential in data set [2] (in DMSO) is reported as -1.04 V.

Turning to `Cl.Clc1ccc2c(NCCCCn3cncn3)ccnc2c1` [Compound 19, 7-Chloro-N-[4-(1H-1,2,4-triazol-1-yl)butyl]quinolin-4-amine], the “L. donovani axen. SI” value in data set [3] is “∼1”. In data set [1], the “fold increase of T. cruzi IC50 compared to the nitro-containing analog” value turned out to be 658 fold. As to `Cl.O=[N+]([O-])c1nccn1CCCNCc1cc(C(F)(F)F)cc(C(F)(F)F)c1` [Compound 26], the “L. donovani axen. SI” value in data set [3] is on record as “∼2”.

For `Cl.O=[N+]([O-])c1nccn1CCCNc1nc(-c2ccccc2)nc2ccccc12` [Compound 8, N-[3-(2-Nitro-1H-imidazol-1-yl)propyl]-2-phenylquinazolin-4-amine hydrochloride], the E1/2 reduction potential in data set [2] (in DMSO) was -1.03 V. As to `CC1CS(=O)(=O)CCN1/N=C/c1ccc([N+](=O)[O-])o1` (centres unmarked) [Nifurtimox, 4-(5-nitrofurfurylidenamino)-3-methylthio-morpholine-1,1-dioxide], in data set [4], the E1/2 reduction potential is -0.88 V. Take “6-Methyl-4-N-[3-(2-nitro-1H-1,2,4-triazol-1-yl)propyl]-pyrimidin-2,4-diamine hydrochloride [Compound 22]”: the “L. donovani axen. SI” value in data set [3] is “∼3”. For the same compound, the IC50 in data set [5] is > 286 µM. Moreover, the “T. cruzi SI” value in data set [1] (setting [8]) is recorded as >8. Further, the “activity designation against T. cruzi” value in data set [1] is recorded as “moderately active (IC50 = 4.0-60 μM)”. Further, in data set [6] (setting [8]), the “T.b.rhodesiense SI” value was >131. Consider `Cl.O=[N+]([O-])c1ncn(CCCNc2c3ccccc3nc3ccccc23)n1` [Compound 1, 9-[(3-nitro-1H-1,2,4-triazolyl)-propylamino]acridine hydrochloride], for which the toxicity in vivo entry in data set [7] is “demonstrated toxicity”. Further, in the data set with T. cruzi, the fraction of cures is listed as 20%; the peripheral parasite levels entry is “rapid and persistent drop”. As to `O=C1C(Cl)=C(NCCCn2cnc([N+](=O)[O-])n2)C(=O)c2ccccc21` [Compound 25, 2-Chloro-3-{[3-(3-nitro-1H-1,2,4-triazol-1-yl)propyl]amino}-1,4-dihydronaphthalene-1,4-dione], the “fold greater effect on T. cruzi growth than 2-nitroimidazole counterpart” value in data set [1] (3-nitrotriazole versus its 2-nitroimidazole analog) is reported as 2 fold.

Turning to `Cc1cc(NCCCn2ccnc2[N+](=O)[O-])nc(N)n1.Cl` [Compound 11, 6-Methyl-4-N-[3-(2-nitro-1H-imidazol-1-yl)propyl]-pyrimidin-2,4-diamine hydrochloride], in data set [3], the “L. donovani axen. SI” value is “∼3”. `Cl.O=[N+]([O-])c1ncn(CCCN(Cc2ccc(C(F)(F)F)cc2)Cc2ccc(C(F)(F)F)cc2)n1` [Compound 38, [3-(3-Nitro-1H-1,2,4-triazol-1-yl)propyl]bis({[4-(trifluoromethyl)phenyl]methyl})amine hydrochloride]: the “activity designation against T. cruzi” value in data set [1] is “active”. In addition, the E1/2 reduction potential in data set [2] (in DMSO) is reported as -1.06 V. The “activity designation against T.b. rhodesiense” value in data set [6] is reported as “active”. Regarding `Cl.O=[N+]([O-])c1ncn(CCCNCc2ccc(C(F)(F)F)cc2)n1` [Compound 37, [3-(3-Nitro-1H-1,2,4-triazol-1-yl)propyl]({[4-(trifluoromethyl)phenyl]methyl})amine hydrochloride], the “activity designation against T. cruzi” value in data set [1] is on record as “active”. Consider `Cl.Cl.O=[N+]([O-])c1ncn(CCCCN2CCN(Cc3ccc(C(F)(F)F)cc3)CC2)n1` [Compound 41, 1-[4-(3-Nitro-1H-1,2,4-triazol-1-yl)butyl]-4-{[4-(trifluoromethyl)phenyl]methyl}piperazine dihydrochloride], for which the E1/2 reduction potential in data set [2] (in DMSO) is -1.04 V. As to `Cl.O=[N+]([O-])c1ncn(CCCCNc2ccnc3cc(Cl)ccc23)n1` [Compound 17, 7-Chloro-N-[4-(3-nitro-1H-1,2,4-triazol-1-yl)butyl]quinolin-4-amine hydrochloride], the E1/2 reduction potential in data set [2] (in CH3CN) was -1.18 V. In addition, the “activity designation against T.b. rhodesiense” value in data set [6] is “active”. With `Cl.Cl.O=[N+]([O-])c1nccn1CCCN1CCN(Cc2ccc(C(F)(F)F)cc2)CC1` [Compound 39, 1-[3-(2-Nitro-1H-imidazol-1-yl)propyl]-4-{[4-(trifluoromethyl)phenyl]methyl}piperazine dihydrochloride], the “L. donovani axen. SI” value in data set [3] is reported as “∼1”. `Cl.FC(F)(F)c1cc(CNCCCCn2cncn2)cc(C(F)(F)F)c1` [Compound 31, {[3,5-bis(Trifluoromethyl)phenyl]methyl}[4-(1H-1,2,4-triazol-1-yl)butyl]amine hydrochloride]: the “fold increase of T. cruzi IC50 compared to the nitro-containing analog” value in data set [1] was 730 fold. Regarding `Cl.Cl.O=[N+]([O-])c1ncn(CCCN2CCN(Cc3ccc(C(F)(F)F)cc3)CC2)n1` [Compound 40, 1-[3-(3-Nitro-1H-1,2,4-triazol-1-yl)propyl]-4-{[4-(trifluoromethyl)phenyl]methyl}piperazine dihydrochloride], the SI in data set [1] (Table 2, T. cruzi, IC50 in L6 cells / IC50 in parasites) is listed as >562.
